# Screening data as filed in PubChem.
# Only some compounds are listed: those with a hit (about 4.8% of all), similar ones and a draw of the others.
# ATG4B inh = ATG4B (human) cysteine protease inhibition | Q9Y4P1 | ATG4B cleavage of LC3-PLA2, NBD-HPC fluorescence, 1 h | inhibition, % at 8.33 µM | 0.51% of 340,000 active | AID 504462; in the data active = inhibition above about 40%
# Target sequence (Q9Y4P1 whole entry, looked up): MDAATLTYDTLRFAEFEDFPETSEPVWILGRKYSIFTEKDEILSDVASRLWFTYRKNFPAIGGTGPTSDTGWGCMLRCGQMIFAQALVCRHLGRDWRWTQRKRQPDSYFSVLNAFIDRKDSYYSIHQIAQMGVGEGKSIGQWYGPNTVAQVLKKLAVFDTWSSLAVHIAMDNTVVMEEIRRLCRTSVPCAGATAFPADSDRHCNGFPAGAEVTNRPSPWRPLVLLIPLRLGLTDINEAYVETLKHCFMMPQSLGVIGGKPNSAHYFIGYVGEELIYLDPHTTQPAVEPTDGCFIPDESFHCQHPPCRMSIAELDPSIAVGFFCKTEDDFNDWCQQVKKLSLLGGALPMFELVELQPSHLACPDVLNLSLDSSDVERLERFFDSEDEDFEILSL
# NALP3 yeast inh = inhibitors of NALP3 inflammasome in yeast; Yeast reconstituted NLRP3/ASC/caspase-1, beta-gal luminescence, 24 h; inhibition, % at 10 µM; 0.39% of 330,000 active;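 active = inhibition of 50% or more; inactive = inhibition below 50%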
# UCH37 inh = human UCH37 deubiquitinating enzyme inhibition | purified proteasome/UCH37, Ub-AMC cleavage fluorescence | Q9Y5K5 | 0.33% of 330,000 active | inhibition, % (concentration not given with the values);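 active = mean inhibition over replicate wells above about 20%, limit read from the data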
#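 Material: human UCH37 enzyme supplied as purified proteasome complex / Amount: 0.15 nM proteasome as dispensed / Buffer or medium: pH 7.4 Tris-HCl (50 mM) with ovalbumin, ATP-MgCl2, DTT / Times: preincubation 30 min, reaction 25 min, room temperature / Technique: AMC fluorescence from Ub-AMC cleavage, excitation 355 nm, emission 460 nm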
# Calb FLC = C. albicans growth modulation with fluconazole; growth inhibition, % (no concentration beside the values); 0.57% of 300,000 active; C. albicans CaCi-2 (fluconazole-resistant clinical isolate) + fluconazole, Alamar Blue growth, 48 h;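 active = growth inhibition above about 58% in most replicates, limit read from the data, passing the limit was not always enough; inconclusive = exactly half the replicates above a set limit; inactive = most replicates below a set limit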;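 note: all wells also contain fluconazole at 8 µg/ml as a sub-toxic cotreatment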
# ALR inh = blocks human ALR sulfhydryl oxidase activity; P55789; purified ALR, DTT oxidation, H2O2 HRP-luminol luminescence; inhibition, % (no concentration beside the values); 3.8% of 290,000 active; AID 485317;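 active = mean replicate inhibition above about 79%, with every replicate also reaching it, limit read from the data; inconclusive = only one of the two criteria met; inactive = mean below limit and not every replicate reaching it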
# NALP1 inh = inhibitors of NALP1 inflammasome in yeast; S. cerevisiae NALP1/ASC/caspase-1 growth, X-gal OD620, 72 h; inhibition, % at 10 µM; 0.61% of 280,000 active; in the data active = inhibition mostly above about 24%, no sharp cut-off; inactive = mostly below about 32%
# Numbers stand for hits; – = inactive; ? = inconclusive; · = no result shown.
SMILES,ATG4B inh,NALP3 yeast inh,UCH37 inh,Calb FLC,ALR inh,NALP1 inh
COc1ccc(C=NNC(=O)c2ccccc2O)cc1Cn1nnc2ccccc21,·,·,–,·,·,·
CN1CCN(c2ccccc2C=NNC(=O)c2cccnc2)CC1,·,·,–,·,·,·
CC1=CCC(C(=O)O)(C(=O)NN=Cc2cccs2)C(c2ccc(Cl)cc2)C1 (centres undefined),·,·,–,·,·,·
CN(N=Cc1cc([N+](=O)[O-])ccc1O)c1ccccc1,·,·,–,·,·,·
Cc1ccc(NC(=O)C(C)SCc2nc3sc(C)c(C)c3c(=O)[nH]2)nc1 (centres undefined),–,–,–,–,98.7,·
O=C(NN=Cc1ccccc1Cl)c1ccncc1,·,·,–,·,·,·
Nc1cccc(-c2nc3ccc(N)cc3s2)c1,–,–,–,–,99,–
CCOC(=O)/C(=C\c1cccc(O)c1)c1nc2sc(C)c(C)c2c(=O)[nH]1,–,–,–,–,98,–
CC(=NNC(=O)c1cc(C(C)C)[nH]n1)c1ccco1,·,·,–,·,·,·
Cc1ccc(NC(=O)c2oc3ccc(S(=O)(=O)N4CCOCC4)cc3c2C)cc1C,–,–,–,–,·,–
CC(C)(C)c1ccc(C=Nn2cnnc2)cc1,·,·,–,·,·,·
CN(C)c1ccc(NC(=O)CCN2CCN(c3ccccn3)CC2)cc1,–,–,–,–,99.0,–
Cc1[nH]c(=O)[nH]c(=O)c1C=NNC(=O)[C@@H](N)CC(C)C,·,·,–,·,·,·
Nc1ccc2c(c1)nc(Cc1ccccc1)n2CCO,–,–,–,–,97.0,–
O=C(COc1ccc(F)cc1)Nc1nc(-c2ccccn2)cs1,–,–,–,90,–,·
CC(=O)Nc1ccc(SC[C@H](CC(C)C)N2CCN(CC(C)C)CCC2=O)cc1,–,–,–,–,98.5,–
CC1(C)C2CC=C(C=NNC(=O)C(N)=O)C1C2 (centres undefined),·,·,–,·,·,·
O=C(Nc1ccc(F)cc1)N1CCN(C(=O)C2CCCO2)CC1 (centres undefined),–,–,–,–,–,34
CCOC(=O)C=c1sc(=Cc2ccc(C(F)(F)F)cc2)c(=O)n1CC(=O)NCc1ccco1,·,·,–,·,·,·
CN(C)c1ccc(C=Nc2cnn(C)c2C(N)=O)cc1,–,–,–,–,98,–
COc1ccc(-c2nnc3sc(-c4ccco4)nn23)cc1OC,–,–,–,–,99,–
O=C(NN=Cc1ccccn1)c1cc(C2CC2)[nH]n1,·,·,–,·,·,·
O=C(N/C(=C/c1ccco1)C(=O)N1CCCCCC1)c1cccs1,–,–,–,?,97,–
Cc1ccccc1-c1nc(CS(=O)(=O)CC(=O)NCCc2ccccc2)c(C)o1,–,–,–,–,–,–
COc1ccc(N2C(=O)CC(Sc3n[nH]c(-c4cccc(C)c4)n3)C2=O)cc1 (centres undefined),–,–,–,–,99,–
SMILES,ATG4B inh,NALP3 yeast inh,UCH37 inh,Calb FLC,ALR inh,NALP1 inh
CCOC(=O)COc1ccc2c(c1)c(C(C)=O)c(C)n2-c1ccccc1,–,·,–,–,–,–
COCCn1c(SCC(=O)Nc2ccc3[nH]c(=O)[nH]c3c2)nc2ccccc21,–,–,–,·,91,·
CC(NC(=O)CCC1COc2ccccc2O1)c1ccccc1 (centres undefined),–,–,–,–,–,42
O=C(CSC1=NS(=O)(=O)c2cc(F)ccc2N1)Nc1cccc(F)c1,–,–,–,–,97,·
CC(NC(=O)c1ccc(N2CCCC2)c([N+](=O)[O-])c1)c1ccc(S(N)(=O)=O)cc1 (centres undefined),–,–,–,–,98.1,–
Cn1c(=O)c2cc(S(=O)(=O)NCCC(=O)NCCc3ccc(Cl)cc3)ccc2n(C)c1=O,–,–,–,–,98,–
O=C(O)c1ccccc1Nc1cccc(C(F)(F)F)c1,–,–,–,·,·,–
CCC(C)n1cnc2c(c1=O)c1nc3ccccc3nc1n2Cc1ccc2c(c1)OCO2 (centres undefined),·,·,·,100,·,–
OCCC1CN(C2CCN(c3ccccc3F)CC2)CCN1Cc1ccccc1 (centres undefined),–,–,–,–,·,–
O=C(O)/C=C/C(=O)Nc1ccc2c(c1)C(=O)c1ccccc1C2=O,–,–,–,–,97,·
COc1ccc(Nc2ccc(Cl)cc2)c(C(=O)O)c1,–,–,–,–,99.3,–
Cc1ccc(S(=O)(=O)Nc2ccc(Nc3ccccc3)cc2)cc1,–,–,–,–,99,–
